Measurements taken from ChEMBL document CHEMBL1811781, “Arthrinins A-D: novel diterpenoids and further constituents from the sponge derived fungus Arthrinium sp” (Bioorg Med Chem, 2011).
The source made the active and inactive calls. The calls are words filed in the database; no cut-off is given here.

Assays:
[1] = target: RAC-alpha serine/threonine-protein kinase (Homo sapiens, UniProt P31749); test: Inhibition of recombinant AKT1 assessed as 33Pi incorporation after 60 mins by scintillation counting
Sequence of RAC-alpha serine/threonine-protein kinase (P31749 whole entry): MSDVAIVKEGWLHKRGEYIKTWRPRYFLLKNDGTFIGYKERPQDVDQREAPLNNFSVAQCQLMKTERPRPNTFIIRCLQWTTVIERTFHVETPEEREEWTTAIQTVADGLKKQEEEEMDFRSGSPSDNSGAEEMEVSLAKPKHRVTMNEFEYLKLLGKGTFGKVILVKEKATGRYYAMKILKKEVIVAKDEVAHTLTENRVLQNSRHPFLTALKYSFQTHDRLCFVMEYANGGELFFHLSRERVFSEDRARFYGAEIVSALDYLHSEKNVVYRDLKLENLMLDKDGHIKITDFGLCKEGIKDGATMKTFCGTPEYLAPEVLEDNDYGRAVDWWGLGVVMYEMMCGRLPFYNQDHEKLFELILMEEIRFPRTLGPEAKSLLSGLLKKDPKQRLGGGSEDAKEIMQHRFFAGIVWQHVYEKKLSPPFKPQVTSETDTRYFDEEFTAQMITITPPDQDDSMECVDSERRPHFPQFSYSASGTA
In short: (§1)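 Recombinant kinase with GSK3(14-27) substrate in 70 mM HEPES-NaOH pH 7.5, 3 mM MgCl2, 3 mM MnCl2, Na-orthovanadate, 1.2 mM DTT, PEG, 1 µM [γ-33P]-ATP. Incubated 30 °C, 60 min, stopped with 2% H3PO4, washed with 0.9% NaCl, 33Pi counted. IC50 from residual activity over 10 concentrations in singlicate.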

[2] = target: Hepatocyte growth factor receptor (Homo sapiens, UniProt P08581); test: Inhibition of wild type MET assessed as 33Pi incorporation after 60 mins by scintillation counting
In short: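 Wild-type MET phosphorylates poly(Ala,Glu,Lys,Tyr) in HEPES-NaOH pH 7.5 (70 mM) with 3 mM MgCl2, 3 mM MnCl2, orthovanadate, 1.2 mM DTT, PEG, 1 µM [γ-33P]-ATP, at 30 °C for 60 min. Stop with 2% H3PO4, wash, scintillation count. IC50 from residual activity at 10 singlicate concentrations.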

K562 [3] = test: Antiproliferative activity against human K562 cells up to 365 uM after 24 hrs by MTT assay; assay type: functional, cell-based
[4] = target: ALK tyrosine kinase receptor (Homo sapiens, UniProt Q9UM73); test: Inhibition of recombinant ALK assessed as 33Pi incorporation after 60 mins by scintillation counting
In short: (§2)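 Tyrosine kinases assayed on poly(Glu,Tyr) in 70 mM HEPES-NaOH pH 7.5, 3 mM MgCl2, 3 mM MnCl2, orthovanadate, 1.2 mM DTT, PEG, 1 µM [γ-33P]-ATP; 30 °C for 60 min, then 2% H3PO4 stop, saline wash, 33Pi scintillation. IC50 derived from residual activity at 10 concentrations in singlicate.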

[5] = target: Tyrosine-protein kinase receptor UFO (Homo sapiens, UniProt P30530); test: (§3) Inhibition of recombinant AXL assessed as 33Pi incorporation after 60 mins by scintillation counting; in short: as §2
[6] = target: Serine/threonine-protein kinase Nek6 (Homo sapiens, UniProt Q9HC98); test: Inhibition of recombinant NEK6 assessed as 33Pi incorporation after 60 mins by scintillation counting; in short: as §1
Sequence of Serine/threonine-protein kinase Nek6 (Q9HC98 whole entry): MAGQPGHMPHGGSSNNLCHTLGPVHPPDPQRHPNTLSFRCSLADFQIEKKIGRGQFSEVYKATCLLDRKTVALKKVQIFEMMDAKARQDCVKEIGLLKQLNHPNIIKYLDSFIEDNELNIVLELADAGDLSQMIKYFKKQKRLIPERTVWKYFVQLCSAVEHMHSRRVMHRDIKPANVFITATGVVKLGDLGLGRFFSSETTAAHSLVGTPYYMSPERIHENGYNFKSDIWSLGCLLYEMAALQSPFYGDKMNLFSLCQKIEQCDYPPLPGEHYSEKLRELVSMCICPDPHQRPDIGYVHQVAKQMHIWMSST

[7] = target: Serine/threonine-protein kinase pim-1 (Homo sapiens, UniProt P11309); test: Inhibition of recombinant PIM1 assessed as 33Pi incorporation after 60 mins by scintillation counting; in short: as §1
[8] = target: Insulin-like growth factor 1 receptor (Homo sapiens, UniProt P08069); test: Inhibition of recombinant IGF1-R assessed as 33Pi incorporation after 60 mins by scintillation counting; in short: as §2
Sequence of Insulin-like growth factor 1 receptor (P08069 31-736 limits assumed): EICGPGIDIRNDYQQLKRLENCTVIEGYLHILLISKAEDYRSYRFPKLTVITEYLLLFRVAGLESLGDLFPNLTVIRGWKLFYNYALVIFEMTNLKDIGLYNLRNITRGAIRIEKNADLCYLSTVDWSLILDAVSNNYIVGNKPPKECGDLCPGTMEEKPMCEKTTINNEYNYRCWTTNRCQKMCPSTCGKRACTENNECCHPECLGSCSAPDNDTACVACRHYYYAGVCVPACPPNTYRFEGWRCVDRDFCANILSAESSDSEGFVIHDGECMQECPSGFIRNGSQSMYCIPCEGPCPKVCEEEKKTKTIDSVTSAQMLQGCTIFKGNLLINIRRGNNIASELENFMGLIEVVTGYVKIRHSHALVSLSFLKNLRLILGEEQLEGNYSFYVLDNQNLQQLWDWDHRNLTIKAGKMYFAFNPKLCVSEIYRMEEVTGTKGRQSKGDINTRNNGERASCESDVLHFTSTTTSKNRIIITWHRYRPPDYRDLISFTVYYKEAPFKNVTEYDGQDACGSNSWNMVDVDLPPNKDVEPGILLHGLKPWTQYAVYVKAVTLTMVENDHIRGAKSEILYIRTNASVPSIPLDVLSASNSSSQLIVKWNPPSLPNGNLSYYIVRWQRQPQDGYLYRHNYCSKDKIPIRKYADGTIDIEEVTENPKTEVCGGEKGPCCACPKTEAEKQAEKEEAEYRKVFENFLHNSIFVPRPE
Sequence of Insulin-like growth factor 1 receptor (P08069 741-1367 limits assumed): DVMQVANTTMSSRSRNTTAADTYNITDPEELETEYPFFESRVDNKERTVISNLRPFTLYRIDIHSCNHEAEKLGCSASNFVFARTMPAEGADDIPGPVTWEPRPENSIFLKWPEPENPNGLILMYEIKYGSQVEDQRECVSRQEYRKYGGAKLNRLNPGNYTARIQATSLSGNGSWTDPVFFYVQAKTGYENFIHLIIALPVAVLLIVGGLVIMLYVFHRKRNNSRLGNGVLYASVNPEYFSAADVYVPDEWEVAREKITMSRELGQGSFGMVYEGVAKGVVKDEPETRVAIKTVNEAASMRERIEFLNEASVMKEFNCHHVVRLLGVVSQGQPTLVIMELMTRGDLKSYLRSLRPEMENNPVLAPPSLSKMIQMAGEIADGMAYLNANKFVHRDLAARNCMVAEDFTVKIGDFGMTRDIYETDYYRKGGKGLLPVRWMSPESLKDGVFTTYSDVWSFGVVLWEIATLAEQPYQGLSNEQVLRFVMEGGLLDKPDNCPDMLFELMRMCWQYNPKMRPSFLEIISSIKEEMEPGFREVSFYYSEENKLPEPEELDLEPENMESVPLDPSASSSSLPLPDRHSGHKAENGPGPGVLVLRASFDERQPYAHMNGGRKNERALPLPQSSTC

A2780 [9] = test: Antiproliferative activity against human A2780 cells after 24 hrs by MTT assay; assay type: functional, cell-based
In short: (§4)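 Microplate MTT proliferation read-out, scored against untreated controls; each experiment run in triplicate.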

Aurora kinase B = Aurora kinase B (Homo sapiens, UniProt Q96GD4); test: Inhibition of recombinant Aurora-b assessed as 33Pi incorporation after 60 mins by scintillation counting
Sequence of Aurora kinase B (Q96GD4 whole entry): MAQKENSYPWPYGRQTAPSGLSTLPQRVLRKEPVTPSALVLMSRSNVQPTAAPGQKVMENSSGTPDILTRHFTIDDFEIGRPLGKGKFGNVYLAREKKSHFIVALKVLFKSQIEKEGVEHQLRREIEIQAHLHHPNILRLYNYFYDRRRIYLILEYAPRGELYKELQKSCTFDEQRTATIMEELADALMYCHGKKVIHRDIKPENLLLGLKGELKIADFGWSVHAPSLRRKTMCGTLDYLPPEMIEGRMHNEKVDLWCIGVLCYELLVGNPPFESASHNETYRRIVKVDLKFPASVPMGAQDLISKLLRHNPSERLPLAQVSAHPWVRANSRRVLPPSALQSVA
In short: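 Substrate tetra(LRRWSLG) with recombinant Aurora-B. Buffer is 70 mM HEPES-NaOH pH 7.5, 3 mM MgCl2, 3 mM MnCl2, orthovanadate, 1.2 mM DTT, PEG, with 1 µM [γ-33P]-ATP. After 60 min at 30 °C, 2% H3PO4 stop, NaCl washes, 33Pi counted. IC50 fitted from 10 singlicate concentrations.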

[10] = target: Serine/threonine-protein kinase N1 (Homo sapiens, UniProt Q16512); test: Inhibition of recombinant PRK1 assessed as 33Pi incorporation after 60 mins by scintillation counting
In short: (§5)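 Kinase reaction uses RBER-CHKtide as substrate in HEPES-NaOH pH 7.5 (70 mM) with 3 mM each MgCl2 and MnCl2, orthovanadate, 1.2 mM DTT, PEG and 1 µM [γ-33P]-ATP. Run at 30 °C for 60 min, quenched in 2% H3PO4, saline-washed, scintillation-counted. Residual activity at 10 concentrations (singlicate) gives IC50.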

HUVEC = test: Inhibition of VEGF-A induced HUVEC cell sprouting after 24 hrs by angiogenesis assay; assay type: functional, cell-based; conditions: Homo sapiens
In short: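 HUVEC spheroids (500 cells, formed overnight in hanging drops) embedded in collagen gel. Compound plus VEGF-A (25 ng/mL final) added after 30 min; 37 °C for 24 h, then paraformaldehyde fixation. Mean cumulative sprout length of 10 random spheroids per point; seven concentrations, 10 µM to 10 nM, in singlicate for IC50.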

[11] = target: Serine/threonine-protein kinase Nek2 (Homo sapiens, UniProt P51955); test: (§6) Inhibition of recombinant NEK2 assessed as 33Pi incorporation after 60 mins by scintillation counting
In short: (§7)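 NEK2 reaction on RB-CTF substrate. Contains 70 mM HEPES-NaOH pH 7.5, 3 mM MgCl2/MnCl2, orthovanadate, 1.2 mM DTT, PEG and 1 µM [γ-33P]-ATP. Incubation is 30 °C, 60 min, followed by 2% H3PO4 stop, 0.9% NaCl washes and 33Pi scintillation counting. IC50 from 10 concentrations in singlicate.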

A2780 [12] = test: Antiproliferative activity against human cisplatin resistant A2780 cells after 24 hrs by MTT assay; assay type: functional, cell-based; in short: as §4
[13] = target: Proto-oncogene tyrosine-protein kinase Src (Homo sapiens, UniProt P12931); test: Inhibition of recombinant SRC assessed as 33Pi incorporation after 60 mins by scintillation counting; in short: as §2
Sequence of Proto-oncogene tyrosine-protein kinase Src (P12931 2-536 limits assumed): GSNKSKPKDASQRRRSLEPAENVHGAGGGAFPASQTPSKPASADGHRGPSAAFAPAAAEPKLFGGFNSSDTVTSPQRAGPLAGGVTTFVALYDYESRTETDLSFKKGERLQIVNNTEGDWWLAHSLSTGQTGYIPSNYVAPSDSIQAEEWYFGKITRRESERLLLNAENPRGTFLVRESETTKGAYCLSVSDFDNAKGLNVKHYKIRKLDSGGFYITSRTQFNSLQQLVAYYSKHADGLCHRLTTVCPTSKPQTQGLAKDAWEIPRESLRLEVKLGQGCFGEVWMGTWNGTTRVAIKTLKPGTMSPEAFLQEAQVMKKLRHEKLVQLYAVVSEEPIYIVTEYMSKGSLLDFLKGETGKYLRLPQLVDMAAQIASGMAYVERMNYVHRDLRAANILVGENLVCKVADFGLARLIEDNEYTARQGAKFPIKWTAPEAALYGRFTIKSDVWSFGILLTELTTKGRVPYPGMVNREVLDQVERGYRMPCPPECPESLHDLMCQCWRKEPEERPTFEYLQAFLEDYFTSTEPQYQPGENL

Focal adhesion kinase 1 = Focal adhesion kinase 1 (Homo sapiens, UniProt Q05397); test: Inhibition of recombinant FAK assessed as 33Pi incorporation after 60 mins by scintillation counting; in short: as §2
[14] = target: NUAK family SNF1-like kinase 1 (Homo sapiens, UniProt O60285); test: (§8) Inhibition of recombinant ARK5 assessed as 33Pi incorporation after 60 mins by scintillation counting; in short: as §5
L5178Y = test: Antiproliferative activity against mouse L5178Y cells after 24 hrs by MTT assay; assay type: functional, cell-based; in short: as §4
[15] = target: Dual specificity mitogen-activated protein kinase kinase 1 (Homo sapiens, UniProt Q02750); test: Inhibition of wild type MEK1 assessed as 33Pi incorporation after 60 mins by scintillation counting
In short: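 ERK2-KR is the substrate for wild-type MEK1 in 70 mM HEPES-NaOH pH 7.5 containing 3 mM MgCl2, 3 mM MnCl2, orthovanadate, 1.2 mM DTT, PEG and 1 µM [γ-33P]-ATP. Reaction runs 60 min at 30 °C and is stopped with 2% H3PO4; incorporated 33Pi is counted after washing. IC50 comes from 10 concentrations tested once each.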

[16] = target: Vascular endothelial growth factor receptor 2 (Homo sapiens, UniProt P35968); test: Inhibition of recombinant VEGF-R2 assessed as 33Pi incorporation after 60 mins by scintillation counting; in short: as §2
Sequence of Vascular endothelial growth factor receptor 2 (P35968 whole entry): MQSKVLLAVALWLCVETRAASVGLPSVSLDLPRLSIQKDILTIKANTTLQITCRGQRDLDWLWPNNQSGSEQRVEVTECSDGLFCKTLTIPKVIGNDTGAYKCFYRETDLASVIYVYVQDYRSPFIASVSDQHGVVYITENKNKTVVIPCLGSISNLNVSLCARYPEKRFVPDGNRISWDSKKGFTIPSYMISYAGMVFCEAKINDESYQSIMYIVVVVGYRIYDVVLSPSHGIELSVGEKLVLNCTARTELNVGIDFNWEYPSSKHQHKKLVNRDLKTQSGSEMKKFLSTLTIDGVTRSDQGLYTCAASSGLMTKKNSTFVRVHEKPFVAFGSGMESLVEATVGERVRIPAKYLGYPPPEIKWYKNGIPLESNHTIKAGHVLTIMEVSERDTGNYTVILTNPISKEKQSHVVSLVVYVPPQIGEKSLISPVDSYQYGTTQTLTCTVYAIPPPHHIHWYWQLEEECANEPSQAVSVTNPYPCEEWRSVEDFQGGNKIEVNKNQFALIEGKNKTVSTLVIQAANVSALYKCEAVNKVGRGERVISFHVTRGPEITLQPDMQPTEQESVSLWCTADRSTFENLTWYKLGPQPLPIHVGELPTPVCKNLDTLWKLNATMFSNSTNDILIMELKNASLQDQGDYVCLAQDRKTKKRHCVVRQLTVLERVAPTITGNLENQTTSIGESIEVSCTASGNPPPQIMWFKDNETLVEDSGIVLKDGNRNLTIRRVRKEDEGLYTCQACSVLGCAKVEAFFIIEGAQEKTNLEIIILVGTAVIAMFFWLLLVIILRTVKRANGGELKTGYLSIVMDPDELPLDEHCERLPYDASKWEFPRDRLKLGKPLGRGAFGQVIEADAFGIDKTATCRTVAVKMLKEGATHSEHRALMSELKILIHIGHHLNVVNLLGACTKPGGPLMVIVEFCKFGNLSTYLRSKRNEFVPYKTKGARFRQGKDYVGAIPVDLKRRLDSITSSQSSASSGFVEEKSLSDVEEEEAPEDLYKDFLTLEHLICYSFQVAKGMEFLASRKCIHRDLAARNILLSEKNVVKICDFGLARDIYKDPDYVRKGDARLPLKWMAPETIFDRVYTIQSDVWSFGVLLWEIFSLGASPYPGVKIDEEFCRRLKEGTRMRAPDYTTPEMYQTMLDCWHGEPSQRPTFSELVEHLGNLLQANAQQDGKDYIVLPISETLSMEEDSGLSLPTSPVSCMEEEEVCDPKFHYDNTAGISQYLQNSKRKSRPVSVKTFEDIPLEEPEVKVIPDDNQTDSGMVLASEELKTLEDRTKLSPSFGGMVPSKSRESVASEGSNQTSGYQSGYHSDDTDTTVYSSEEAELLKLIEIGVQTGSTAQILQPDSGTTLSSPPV

[17] = target: Serine/threonine-protein kinase PLK1 (Homo sapiens, UniProt P53350); test: Inhibition of recombinant PLK1 assessed as 33Pi incorporation after 60 mins by scintillation counting; in short: as §5
Sequence of Serine/threonine-protein kinase PLK1 (P53350 whole entry): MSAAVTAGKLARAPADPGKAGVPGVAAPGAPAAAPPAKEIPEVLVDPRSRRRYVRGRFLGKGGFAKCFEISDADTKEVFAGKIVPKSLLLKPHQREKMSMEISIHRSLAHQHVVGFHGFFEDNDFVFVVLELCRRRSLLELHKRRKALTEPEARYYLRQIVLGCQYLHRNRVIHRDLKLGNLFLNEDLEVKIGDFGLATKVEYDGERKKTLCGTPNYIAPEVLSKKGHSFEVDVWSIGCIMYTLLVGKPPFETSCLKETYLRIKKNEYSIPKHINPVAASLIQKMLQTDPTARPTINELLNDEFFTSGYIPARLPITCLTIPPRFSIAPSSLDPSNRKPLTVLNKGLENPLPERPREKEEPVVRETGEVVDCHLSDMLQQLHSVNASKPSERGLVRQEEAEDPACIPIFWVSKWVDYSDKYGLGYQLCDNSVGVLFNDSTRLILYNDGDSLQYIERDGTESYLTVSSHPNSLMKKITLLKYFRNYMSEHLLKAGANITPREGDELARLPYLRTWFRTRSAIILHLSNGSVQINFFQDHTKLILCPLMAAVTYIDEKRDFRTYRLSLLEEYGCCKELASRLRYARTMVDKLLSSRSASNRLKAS

K562 [18] = test: Antiproliferative activity against human K562 cells after 24 hrs by MTT assay; assay type: functional, cell-based; in short: as §4
[19] = target: Tyrosine-protein kinase receptor UFO (Homo sapiens) (UniProt P30530); test: as §3; in short: as §2
[20] = target: Serine/threonine-protein kinase Nek2 (Homo sapiens) (UniProt P51955); test: as §6; in short: as §7
[21] = target: NUAK family SNF1-like kinase 1 (Homo sapiens) (UniProt O60285); test: as §8; in short: as §5
[22] = Homo sapiens, A2780, 24 h, read-out: IC50
[23] = Mus musculus, L5178Y, 24 h, read-out: IC50
[24] = Homo sapiens, K562, 24 h, read-out: IC50

Cc1c(O)c(O)cc2oc3cc(O)cc(O)c3c(=O)c12 [ANOMALIN A]
IC50 [1]: > 100 µM
IC50 [2]: 4.4 µM
IC50 (K562 [3]): Not Active
IC50 [4]: 1.1 µM
IC50 [5]: 6.6 µM
IC50 [6]: 67.8 µM
IC50 [7]: 300 nM
IC50 [8]: 8.6 µM
IC50 (A2780 [9]; [22]): 4.34 µM
IC50 (Aurora kinase B): 500 nM
IC50 [10]: 45.3 µM
IC50 (HUVEC): 1800 nM
IC50 [11]: 83.9 µM
IC50 (A2780 [12]; [22]): 26 µM
IC50 [13]: 12.9 µM
IC50 (Focal adhesion kinase 1): 15.2 µM
IC50 [14]: 15.6 µM
IC50 (L5178Y; [23]): 400 nM
IC50 [15]: > 100 µM
IC50 [16]: 0.8 µM
IC50 [17]: 8.8 µM

Cc1cc(O)cc2oc3cc(O)cc(O)c3c(=O)c12 [NORLICHEXANTHONE]
IC50 [1]: > 100 µM
IC50 [2]: > 100 µM
IC50 [4]: 41.3 µM
IC50 [5]: > 100 µM
IC50 [6]: > 100 µM
IC50 (K562 [18]; [24]): 254 µM
IC50 [7]: 300 nM
IC50 [8]: 33.3 µM
IC50 (A2780 [9]; [22]): 68.2 µM
IC50 (Aurora kinase B): 3000 nM
IC50 [10]: 54.9 µM
IC50 [11]: > 100 µM
IC50 (A2780 [12]; [22]): 74 µM
IC50 [13]: 35 µM
IC50 (Focal adhesion kinase 1): > 100 µM
IC50 [14]: 33 µM
IC50 (L5178Y; [23]): 1160 nM
IC50 [15]: > 100 µM
IC50 [16]: 11.7 µM
IC50 [17]: 75.7 µM

C=Cc1c(C)cc2c(c1O)[C@]13C[C@H]1CC[C@@]1(C)C(=O)O[C@H]([C@H]2O)[C@@H]31 [ARTHRININ B]
IC50 (K562 [18]; k562): Not Active
IC50 (A2780 [9]; a2780): Not Active
IC50 (A2780 [12]; a2780): Not Active
IC50 (L5178Y; l5178y): Not Active

C=Cc1c(C)cc(O)c2c1[C@H](O)[C@H]1OC(=O)[C@]3(C)CC[C@@H]4C[C@@]24[C@H]13 [ARTHRININ A]
IC50 (K562 [18]; k562): Not Active
IC50 (A2780 [9]; a2780): Not Active
IC50 (A2780 [12]; a2780): Not Active
IC50 (L5178Y; l5178y): Not Active

C=Cc1c(C)cc(O)c2c1[C@H](O)[C@@H](O)[C@H]1[C@]23C[C@H]3CC[C@@]1(C)C(=O)OC [ARTHRININ D]
IC50 (K562 [18]; k562): Not Active
IC50 (A2780 [9]; a2780): Not Active
IC50 (A2780 [12]; a2780): Not Active
IC50 (L5178Y; l5178y): Not Active

Cc1cc(O)c2c(c1)[C@H](O)[C@H]1OC(=O)[C@]3(C)CC[C@@H]4C[C@@]24[C@H]13 [ARTHRININ C]
IC50 (K562 [18]; k562): Not Active
IC50 (A2780 [9]; a2780): Not Active
IC50 (A2780 [12]; a2780): Not Active
IC50 (L5178Y; l5178y): Not Active

C=C[C@@]1(C)C=C2C(=O)C(O)=C3[C@](C)(C(=O)O)CC[C@@H]4C[C@]34[C@]2(O)C(=O)C1 [MYROCIN A]
inhibition [1]: inactive
inhibition [2]: inactive
inhibition [4]: inactive
inhibition [19]: inactive
inhibition [6]: inactive
IC50 (K562 [18]; [24]): 42 µM
inhibition [7]: inactive
inhibition [8]: inactive
IC50 (A2780 [9]; [22]): 28.2 µM
inhibition (Aurora kinase B): inactive
inhibition [10]: inactive
IC50 (HUVEC): 3700 nM
inhibition [20]: inactive
IC50 (A2780 [12]; [22]): 155 µM
inhibition [13]: inactive
inhibition (Focal adhesion kinase 1): inactive
inhibition [21]: inactive
IC50 (L5178Y; [23]): 2740 nM
inhibition [15]: inactive
inhibition [16]: inactive
inhibition [17]: inactive

C/C=C1\NC(=O)[C@H](Cc2ccccc2)NC(=O)[C@@H](C(C)C)NC(=O)[C@@H]([C@H](C)CC)NC(=O)[C@H](NC(=O)[C@H](NC(=O)[C@H](CCCN)NC(=O)[C@H]2CCCN2C(=O)[C@H](NC(=O)[C@@H](NC(=O)[C@@H](NC(=O)[C@H](NC(=O)CCCC(C)C)C(C)C)[C@@H](C)O)C(C)C)C(C)C)[C@H](C)CC)[C@H](C)OC(=O)[C@H](C(C)C)NC1=O [KAHALALIDE F]
IC50 (L5178Y; [23]): 4300 nM

C=C[C@]1(C)C=C2[C@@H](O)[C@@H]3OC(=O)[C@@]4(C)CC[C@H]5C[C@]5([C@@H]34)[C@@]2(O)C(=O)C1 [MYROCIN D]
inhibition [1]: inactive
inhibition [2]: inactive
inhibition [4]: inactive
inhibition [19]: inactive
inhibition [6]: inactive
IC50 (K562 [18]; [24]): 50.3 µM
inhibition [7]: inactive
inhibition [8]: inactive
IC50 (A2780 [9]; [22]): 41.3 µM
inhibition (Aurora kinase B): inactive
inhibition [10]: inactive
IC50 (HUVEC): 2600 nM
inhibition [20]: inactive
IC50 (A2780 [12]; [22]): 66 µM
inhibition [13]: inactive
inhibition (Focal adhesion kinase 1): inactive
inhibition [21]: inactive
IC50 (L5178Y; [23]): 2050 nM
inhibition [15]: inactive
inhibition [16]: inactive
inhibition [17]: inactive

CCN(CC)CCNC(=O)c1c(C)[nH]c(/C=C2\C(=O)Nc3ccc(F)cc32)c1C [SUNITINIB]
IC50 (HUVEC): 120 nM
